Reference: ChEMBL document CHEMBL1773006, “Enone- and chalcone-chloroquinoline hybrid analogues: in silico guided design, synthesis, antiplasmodial activity, in vitro metabolism, and mechanistic studies” (J Med Chem, 2011)
Values after ≈ are worked out from the molar mass of the structure shown.

Columns and labels:
[1] = Partition coefficient, log D of the compound at pH 3 by HPLC analysis; type: physicochemical; settings: octanol/water
[2] = tested on: Plasmodium falciparum; experiment: Antiplasmodial activity against chloroquine-sensitive Plasmodium falciparum D10 by FACS-based assay; type: functional, organism-based
[3] = tested on: Plasmodium falciparum; experiment: Antiplasmodial activity against chloroquine-resistant Plasmodium falciparum Dd2 by FACS-based assay; type: functional, organism-based
[4] = tested on: Plasmodium falciparum; experiment: Antiplasmodial activity against chloroquine-resistant Plasmodium falciparum W2 by FACS-based assay; type: functional, organism-based
In short: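 W2 parasites kept in continuous culture in standard medium with 10% human serum, synchronized with 5% D-sorbitol at ring stage when needed. Parasite development read by FACS. Final DMSO at most 0.5%. IC50 in µM is the mean of two independent determinations, each run in duplicate.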

[5] = tested on: Liver microsomes; experiment: (§1) Half life in human liver microsomes assessed as compound degradation at 1 uM by LC-MS analysis in presence of NADPH and UDPGA; type: ADME, Microsome; settings: microsomes, 1 µM
[6] = tested on: Liver; experiment: (§2) Half life in mouse liver microsomes assessed as compound degradation at 1 uM by LC-MS analysis in presence of NADPH and UDPGA; type: ADME, Microsome; settings: microsomes, 1 µM
[7] = Partition coefficient, log D of the compound at pH 7.4 by HPLC analysis; type: physicochemical; settings: octanol/water
[8] = Solubility of the compound in 0.01 M hydrochloric acid at pH 2; type: physicochemical
[9] = Solubility of the compound in phosphate buffer at pH 6.5; type: physicochemical
[10] = Ratio of compound IC50 to hematin IC50 for inhibition of beta-hematin formation
[11] = Inhibition of Plasmodium falciparum falcipain 2 assessed as benzyloxycarbonyl-Phe-Leu-7-amino-4-methylcoumarin substrate hydrolysis after 30 mins by spectrofluorometry analysis
[12] = tested on: Plasmodium falciparum; experiment: Antiplasmodial activity against chloroquine-sensitive Plasmodium falciparum D10 infected in erythrocytes assessed as inhibition of sorbitol-induced hemolysis after 15 mins; type: functional
[13] = tested on: CHO; experiment: Cytotoxicity against CHO cells at 100 uM; type: cell-based, Cricetulus griseus; settings: chinese hamster
[14] = as §1; type: ADME, Microsome; settings: liver microsomes
[15] = as §2; type: ADME, Microsome; settings: liver microsomes
[16] = phosphate buffer, read-out: solubility
[17] = 0.01 M hydrochloric acid, read-out: solubility

Structure (SMILES)	logD [1]	IC50 [2] [nM]	IC50 [3] [nM]	IC50 [4] [nM]	t1/2 [5] [min]	t1/2 [6] [min]	logD [7]	solubility ([8]; buffer) [µg/mL]	solubility ([9]; buffer) [µg/mL]	Ratio IC50 [10]	IC50 [11] [nM]	inhibition (INH) [12] [%]	Activity [13]	half-life at 1 µM [14] [min]	half-life at 1 µM [15] [min]	solubility [9, 16] [µg/mL]	solubility [8, 17] [µg/mL]
COc1ccc(C(=O)/C=C/c2cc(CN3CCN(c4ccnc5cc(Cl)ccc45)CC3)c(O)c(OC)c2)c(OC)c1	2.1	500	500	400	37	11.8	5	> 100	< 1.6	0.3	9100	3.9	Non-toxic	–	–	–	–
COc1cc(/C=C/C(C)=O)ccc1OCCN1CCN(c2ccnc3cc(Cl)ccc23)CC1	1.2	1200	1000	500	–	–	4.2	> 100	–	0.5	> 50000	–	–	9.8	5.6	1.6 (≈ 3.43 µM)	–
COc1cc(/C=C/C(C)=O)ccc1OCCNc1ccnc2cc(Cl)ccc12	1.8	1000	1500	100	10.5	13.4	3	–	–	0.6	> 50000	12.3	–	–	–	6.3 (≈ 15.9 µM)	50 (≈ 126 µM)
COc1cc(/C=C/C(C)=O)ccc1OCc1cn(-c2ccnc3cc(Cl)ccc23)nn1	3.5	–	–	–	–	–	3.6	–	–	–	–	–	–	7.4	6.2	3.1 (≈ 7.13 µM)	3.1 (≈ 7.13 µM)
COc1ccc(C(=O)/C=C/c2ccc(O)c(OC)c2)c(OC)c1	–	5300	7300	> 10000	–	–	–	–	–	> 5	> 50000	27.9	–	–	–	–	–
OCCN1CCN(c2ccnc3cc(Cl)ccc23)CC1	–	5200	3800	1000	–	–	–	–	–	3.9	> 50000	–	–	–	–	–	–
COc1cc(/C=C/C(C)=O)cc(CN2CCN(c3ccnc4cc(Cl)ccc34)CC2)c1O	0.9	1000	1700	500	–	14	3.9	> 100	–	0.5	> 50000	16.8	–	–	–	1.6 (≈ 3.54 µM)	–
COc1ccc(C(=O)/C=C/c2ccc(O)c(CN3CCN(c4ccnc5cc(Cl)ccc45)CC3)c2)c(OC)c1	2	600	500	300	58.6	45.4	5.3	> 100	< 1.6	0.2	10000	–	Non-toxic	–	–	–	–
OCCNc1ccnc2cc(Cl)ccc12	–	2600	1000	200	–	–	–	–	–	4.9	> 50000	0.9	–	–	–	–	–
COc1ccc(C(=O)/C=C/c2ccc(O)cc2)c(OC)c1	–	–	–	–	–	–	–	–	–	1.9	> 50000	–	–	–	–	–	–
COc1cc(/C=C/C(C)=O)ccc1O [DEHYDROZINGERONE]	–	> 20000	> 20000	> 10000	–	–	–	–	–	–	–	21.1	–	–	–	–	–
CC(=O)/C=C/c1ccc(O)cc1	–	–	–	–	–	–	–	–	–	> 5	> 50000	–	–	–	–	–	–
Clc1ccc2c(N3CCNCC3)ccnc2c1	–	700	900	300	–	–	–	–	–	–	> 50000	5.8	–	–	–	–	–
CC(C)C[C@H](NC(=O)[C@H]1O[C@@H]1C(=O)O)C(=O)NCCCCN=C(N)N [E-64]	–	–	–	–	–	–	–	–	–	–	55	–	–	–	–	–	–
COc1ccc(C(=O)/C=C/c2ccc(OCCN3CCN(c4ccnc5cc(Cl)ccc45)CC3)c(OC)c2)c(OC)c1	2.2	1200	500	600	–	–	5.3	> 100	< 1.6	0.2	11700	–	–	11.5	9.8	–	–
CCN(CC)CCCC(C)Nc1ccnc2cc(Cl)ccc12 (stereo not given) [CHLOROQUINE]	–	–	–	–	> 250	–	–	–	–	–	–	–	–	–	–	–	–
CC(=O)/C=C/c1ccc(O)c(CN2CCN(c3ccnc4cc(Cl)ccc34)CC2)c1	0.8	1700	3100	700	7.5	15	4.2	> 100	< 1.6	0.5	29900	11.6	–	–	–	–	–
COc1ccc(C(=O)/C=C/c2ccc(OCCNc3ccnc4cc(Cl)ccc34)c(OC)c2)c(OC)c1	2.8	800	1100	400	17.5	12.7	4.2	> 100	–	0.3	22900	–	–	–	–	3.1 (≈ 5.97 µM)	–
COc1ccc(C(=O)/C=C/c2ccc(OCc3cn(-c4ccnc5cc(Cl)ccc45)nn3)c(OC)c2)c(OC)c1	4.3	–	–	–	51.1	56.8	4.3	< 1.6	< 1.6	1.6	10800	15.4	–	–	–	–	–
